Measured values collected from several papers.
Protocols differ between the studies behind these lines.
Organism: Staphylococcus aureus
Read-out: microbial growth

| Structure (SMILES) | technique | strain | tested at | time | inhibition zone |
| --- | --- | --- | --- | --- | --- |
| Cc1ccc2nc(-n3nc(C(C)C)c4c3-c3ccccc3C4=O)sc2c1 | well diffusion | NCIM5021 | 500 µg/mL | – | 13 mm |
| Cc1cc(N)c2ccccc2[n+]1CCCCCCCCCC[n+]1c(C)cc(N)c2ccccc21 | disc diffusion | – | 50 µg/disc | – | 9 mm |
| Cc1nn(-c2nc3ccccc3s2)c2c1C(=O)c1ccccc1-2 | well diffusion | NCIM5021 | 1000 µg/mL | – | 11 mm |
| CC(=O)C1=C(C)N2NC(C)(c3ccccc3O)N(C(Cc3c[nH]c4ccccc34)C(=O)O)C2=NC1c1ccc(Cl)cc1 (stereo not drawn) | – | ATCC25923 | 15 µg/mL | 24 h | 33 mm |
| COc1cc(C=Cc2cc(-c3ccc(N(C)C)cc3)nc(O)n2)ccc1O | disc diffusion | ATCC29213 | 250 µg/mL | – | 6 mm |
| CC(C)c1nn(-c2nc3ccc(Br)cc3s2)c2c1C(=O)c1ccccc1-2 | well diffusion | NCIM5021 | 250 µg/mL | – | 11 mm |
| CC(C(=O)O)N1c2nc(-c3ccc(Cl)cc3)c(C#N)c(=O)n2NC1c1ccccc1O (stereo not drawn) | – | ATCC25923 | 10 µg/mL | 24 h | 14 mm |
| Cc1ccc2nc(-n3nc(C)c4c3-c3ccccc3C4=O)sc2c1 | well diffusion | NCIM5021 | 250 µg/mL | – | 11 mm |
| COc1cc(C=CC(=O)CC(c2ccc([N+](=O)[O-])cc2)n2ccnc2)ccc1O (stereo not drawn) | disc diffusion | ATCC29213 | 250 µg/mL | – | 6 mm |
| CC(=O)C1=C(C)N2NC(c3ccccc3O)N(C(Cc3c[nH]c4ccccc34)C(=O)O)C2=NC1c1ccc(Cl)cc1 (stereo not drawn) | – | ATCC25923 | 15 µg/mL | 24 h | 32 mm |
| CN[C@H](CC(C)C)C(=O)N[C@H]1C(=O)N[C@@H](CC(N)=O)C(=O)N[C@H]2C(=O)N[C@H]3C(=O)N[C@H](C(=O)N[C@H](C(=O)O)c4cc(O)cc(O)c4-c4cc3ccc4O)[C@H](O)c3ccc(c(Cl)c3)Oc3cc2cc(c3O[C@@H]2O[C@H](CO)[C@@H](O)[C@H](O)[C@H]2O[C@H]2C[C@](C)(N)[C@H](O)[C@H](C)O2)Oc2ccc(cc2Cl)[C@H]1O | disc diffusion | ATCC29213 | 15.6 µg/disc | 24 h | 16 mm |
| CCOC(=O)C1=C(C)N2NC(c3ccccc3O)N(C(Cc3c[nH]c4ccccc34)C(=O)O)C2=NC1c1ccc(Cl)cc1 (stereo not drawn) | – | ATCC25923 | 10 µg/mL | 24 h | 19 mm |
| CC1(C)S[C@@H]2[C@H](NC(=O)[C@H](N)c3ccc(O)cc3)C(=O)N2[C@H]1C(=O)O | disc diffusion | ATCC29213 | 250 µg/mL | – | 9.37 mm |
| CC(C)c1nn(-c2nc3ccccc3s2)c2c1C(=O)c1ccccc1-2 | well diffusion | NCIM5021 | 125 µg/mL | – | 10 mm |
| N#Cc1c(-c2ccc(Cl)cc2)nc2n(c1=O)NC(c1ccccc1O)N2C(Cc1c[nH]c2ccccc12)C(=O)O (stereo not drawn) | – | ATCC25923 | 10 µg/mL | 24 h | 18 mm |
| COc1cc(C=CC(=O)CC(c2ccc(N(C)C)cc2)n2ccnc2)ccc1O (stereo not drawn) | disc diffusion | ATCC29213 | 250 µg/mL | – | 9 mm |
| CC(C(=O)O)N1C2=NC(c3ccc(Cl)cc3)C3=C(OC(C)(C)OC3=O)N2NC1(C)c1ccccc1O (stereo not drawn) | – | ATCC25923 | 10 µg/mL | 24 h | 10 mm |
| COc1ccc2nc(-n3nc(C)c4c3-c3ccccc3C4=O)sc2c1 | well diffusion | NCIM5021 | 125 µg/mL | – | 11 mm |
